This is an account of results in publication PMC4980657 (Journal of medicinal chemistry, 2015).

Assay [1] concerns the target PCP binding site of the NMDA receptor. The conditions noted are these: rat brain membranes, cited from earlier work; for Ki: read-out: [3H]TCP Ki; for inhibition (%) of [3H]TCP binding: test ligand at 1.0 μM.
The target is the same in assay [2]. The conditions noted are these: read-out: Ki vs [3H]1; cited from earlier work.
The target is the same in assay [3]. The conditions noted are these: mean from two experiments, rat brain membranes; for inhibition (%) of [3H]TCP binding: test ligand at 1.0 μM. The method in brief: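 Outsourced to a contract lab using rat brain membrane suspensions and [3H]TCP as radioligand. Test ligands were first screened at 1 μM for percent inhibition of [3H]TCP binding. […] Values are the mean of two experiments.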

SMILES strings stand for the structures. Read-outs that look alike come from different tables or passages of the source.

Turning to `CN(C(N)=Nc1cccc2ccccc12)c1cccc(I)c1` [compound 3, reference compound], in assay [1], the Ki is 31.9 nM and the “inhibition (%) of [3H]TCP binding” value is 106%.
Regarding `CN(C(=N)Nc1cccc2ccccc12)c1cccc(C(F)(F)F)c1` [compound 7, 1-Methyl-3-(naphthalen-1-yl)-1-(3-(trifluoromethyl)phenyl)guanidine], the Ki was 2.68 nM in assay [2] and 18.3 nM in assay [1]. In addition, in assay [1], the “inhibition (%) of [3H]TCP binding” value is 107%.
With `CN(C(=N)Nc1cccc2ccccc12)c1cc(C(F)(F)F)ccc1F` [compound 13, 1-(6-fluoro-3-(trifluoromethyl)phenyl)-1-methyl-3-(naphthalen-1-yl)guanidine], the Ki in assay [3] (read-out: [3H]TCP Ki) stood at 13 nM. Further, the “inhibition (%) of [3H]TCP binding” value in assay [3] turned out to be 91.0%.
In the case of `CN(C(=N)Nc1cc(SCF)ccc1Cl)c1cccc(C(F)(F)F)c1` [compound 46, 3-(2-Chloro-5-(fluoromethylthio)phenyl)-1-methyl-1-(3-(trifluoromethyl)phenyl)guanidine], in assay [3], the “inhibition (%) of [3H]TCP binding” value is given as 57.5%.
